According to ChEMBL document CHEMBL1154750 (J Med Chem, 2010):

Target: Neuraminidase (Influenza A virus) (UniProt B4URF0)
Experiment: Inhibition of oseltamivir-resistant Influenza Virus A/342/0 (H1N1) neuraminidase at 52.5 uM
Procedure, shortened: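 Human oseltamivir-resistant H1N1 NA tested at a single 52.5 μM concentration in the NA-Star chemiluminescent assay. Compound and virus dilution were held 20 min at 37 C, then substrate (1:500) was added for 30 min at room temperature. Value given as percent inhibition relative to six untreated virus controls.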

Sequence of Neuraminidase (Influenza A virus) (B4URF0 as listed by the source): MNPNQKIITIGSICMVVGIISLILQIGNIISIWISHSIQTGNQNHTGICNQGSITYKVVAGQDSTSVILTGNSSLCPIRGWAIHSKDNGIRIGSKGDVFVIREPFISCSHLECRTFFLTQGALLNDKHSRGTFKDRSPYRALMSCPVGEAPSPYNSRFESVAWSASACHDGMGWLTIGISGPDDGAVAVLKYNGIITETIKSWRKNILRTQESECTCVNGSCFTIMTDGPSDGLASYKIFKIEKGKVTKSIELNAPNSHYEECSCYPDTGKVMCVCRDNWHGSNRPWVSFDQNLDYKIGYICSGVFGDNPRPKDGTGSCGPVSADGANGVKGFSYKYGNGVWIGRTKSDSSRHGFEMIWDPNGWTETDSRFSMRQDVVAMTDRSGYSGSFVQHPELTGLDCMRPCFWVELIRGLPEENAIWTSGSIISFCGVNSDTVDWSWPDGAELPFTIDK

For `O=C(CCc1ccccc1)C[C@@H]1C[C@@H](c2ccccc2)c2c(cc(/C=C/c3ccccc3)oc2=O)O1` [KATSUMADAIN A], which inhibition is on record?
The inhibition was 45.9%.
